The results in this text go back to PubChem BioAssay.

The source made the active and inactive calls.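 Rule for the calls, unless noted: active = viability at or below 30% in both replicate assays; inconclusive = viability at or below 30% in just one of the two assays; inactive = the rest.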

Experiment [1] can be described thus: Her2 expression decrease, cell viability multiplex – SKBR3 breast tumor cells, AlphaScreen, ATP viability, primary screen (AID 461;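 active = Her2 level under about 52% in both replicate screens, with viability over 70% of control, limit read from the data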;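 for Her2 level: lower value means less Her2 protein in the cells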;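 for viability: percent of carrier control wells set as 100% viability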). To be noted: SKBR3 Her2 protein level, 18-24 h, measured here: SKBR3 viability, ATP luminescence, at 10 µM.
For experiment [2], the target named is Receptor tyrosine-protein kinase erbB-2 (Homo sapiens) (UniProt P04626). The description is as above. To be noted: 18-24 h, at 10 µM, stronger effect = lower value.
Experiment [3] in a line: reduced viability of SK-BR-3 breast cancer cells – cell-based, 24 h, human, pilot screen (AID 572;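 active = viability at or below 10% of carrier control in both of two separate runs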;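 note: compound exposure lasted between 18 and 24 h rather than exactly 24 h; 100% = carrier-treated control wells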). To be noted: SK-BR-3 viability, CellTiter-Glo luminescence, at 10 µM, stronger effect = lower value. A general note: Cellular ATP, detected with luciferase, serves as a proxy for viable cell number.
Experiment [4] is described as follows: HUVEC growth inhibition – cell-based, human, primary screen (AID 575).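 Note: 100% = median of untreated cell wells with 0.1% DMSO on each plate.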 To be noted: HUVEC proliferation, CellTiter-Glo luminescence, 72 h; at 10 µM; stronger effect = lower value. Put shortly: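 Timing: 72 h treatment at 37 °C; material: HUVEC primary cells; technique: CellTiter-Glo luminescence measuring cellular ATP; controls: vehicle and MePR control wells; measure: percent of median DMSO-control luminescence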

Experiment [5] in a line: H69AR cell proliferation blockers – human, duplicate replicates, primary screen (AID 580;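 active = viability at or under a set limit in both replicates, limit being median viability minus 3 SD, cut at about 48% in these data, passing the limit was not always enough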;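 note: 100% = mean luminescence of untreated wells and 0% = no signal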). To be noted: H69AR lung tumor cells viability, ATP luminescence, 72 h; at 10 µM; stronger effect = lower value.
Experiment [6] in a line: MRP1 drug-resistance reversers in H69AR cells – cell-based, doxorubicin co-treatment, pilot screen (AID 601;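 active = viability loss from added drug above about 55%, and viability with drug at most 40%, in both replicates, limit read from the data, passing the limit was not always enough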). To be noted: CellTiter-Glo, 72 h, at 10 µM; for differential viability (reversal): stronger effect = higher value.
Experiment [7] can be described thus: yeast transport mutant growth inhibition pilot in 384-well plates, post-Golgi transport modulator project (AID 636; in the data active = inhibition above about 31%). To be noted: absorbance 615 nm, about 18 h, stronger effect = higher value.
Experiment [8] in a line: growth suppression of yeast trafficking mutant, preliminary HTS, modulators of trafficking downstream of Golgi apparatus project, 1536-format plate, OD 615 nm (AID 637; in the data active = inhibition above about 30%). To be noted: yeast transport mutant growth, absorbance 615 nm, 18 h; stronger effect = higher value.
[9] abbreviates: H69AR cells + 2 uM doxorubicin, measured here: viability with 2 uM doxorubicin, stronger effect = lower value.
Where [10] appears, read: H69AR cells, compound alone cytotoxicity.

Sequence of Receptor tyrosine-protein kinase erbB-2 (Homo sapiens) (P04626 whole entry, looked up): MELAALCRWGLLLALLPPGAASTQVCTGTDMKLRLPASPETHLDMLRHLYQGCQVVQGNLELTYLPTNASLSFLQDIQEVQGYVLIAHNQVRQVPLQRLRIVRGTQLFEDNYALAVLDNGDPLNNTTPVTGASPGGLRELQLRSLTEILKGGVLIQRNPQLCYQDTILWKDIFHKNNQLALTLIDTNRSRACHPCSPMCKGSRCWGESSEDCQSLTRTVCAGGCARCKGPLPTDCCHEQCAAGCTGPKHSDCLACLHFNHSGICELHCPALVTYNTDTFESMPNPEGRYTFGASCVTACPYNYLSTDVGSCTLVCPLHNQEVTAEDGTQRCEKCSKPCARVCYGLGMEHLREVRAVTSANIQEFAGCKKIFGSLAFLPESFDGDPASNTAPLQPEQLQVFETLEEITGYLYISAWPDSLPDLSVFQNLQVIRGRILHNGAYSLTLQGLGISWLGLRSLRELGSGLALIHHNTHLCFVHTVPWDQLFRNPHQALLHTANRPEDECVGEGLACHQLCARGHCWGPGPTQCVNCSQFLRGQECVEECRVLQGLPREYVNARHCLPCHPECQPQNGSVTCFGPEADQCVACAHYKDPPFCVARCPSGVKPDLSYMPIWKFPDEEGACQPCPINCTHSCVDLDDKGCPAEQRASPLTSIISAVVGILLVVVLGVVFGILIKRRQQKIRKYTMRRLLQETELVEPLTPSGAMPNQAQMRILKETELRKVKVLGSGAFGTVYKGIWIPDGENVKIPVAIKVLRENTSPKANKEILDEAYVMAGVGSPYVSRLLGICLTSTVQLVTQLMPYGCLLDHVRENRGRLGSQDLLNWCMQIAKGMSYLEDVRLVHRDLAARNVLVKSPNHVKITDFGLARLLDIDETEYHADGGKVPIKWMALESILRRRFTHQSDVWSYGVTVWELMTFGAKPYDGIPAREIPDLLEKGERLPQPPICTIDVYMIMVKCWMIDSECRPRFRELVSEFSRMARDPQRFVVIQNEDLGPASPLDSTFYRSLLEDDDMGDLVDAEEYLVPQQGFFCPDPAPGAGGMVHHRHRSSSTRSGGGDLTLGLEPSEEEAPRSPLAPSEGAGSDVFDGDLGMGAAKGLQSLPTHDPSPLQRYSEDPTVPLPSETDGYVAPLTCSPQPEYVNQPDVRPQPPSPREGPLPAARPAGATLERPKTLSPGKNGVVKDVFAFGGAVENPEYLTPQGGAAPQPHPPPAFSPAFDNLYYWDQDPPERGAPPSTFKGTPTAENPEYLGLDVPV

On to `Cc1cc(-c2nc3ncccc3o2)ccc1N`, for which the viability (in general, a read-out of living cells in per cent, often relative to untreated cells) was 99% in experiment [1]; 99% (inactive) in experiment [3]; 92.6% (inactive) in experiment [4]; 90.4% (inactive) in experiment [5]; 84% in experiment [6] (setting [9]); 90.4% in experiment [6] (setting [10]). In addition, in experiment [2], the Her2 level was 76.5% (inactive). The differential viability (reversal) in experiment [6] (H69AR cells + 2 uM doxorubicin) was 6.33% (inactive). Moreover, the inhibition (commonly the drop in the measured response relative to a control, in per cent) in experiment [7] was -2.37% (inactive); in experiment [8], 11% (inactive).
With `COCCn1c(SCC(=O)N(C(C)C)C(C)C)nnc1-c1cc2ccccc2cc1O`, the viability was 96% in experiment [1]; 96% (inactive) in experiment [3]; 106% (inactive) in experiment [4]; 88.3% (inactive) in experiment [5]; 88% in experiment [6] (setting [9]); 88.3% in experiment [6] (setting [10]). For the same molecule, the Her2 level in experiment [2] is 91.5% (inactive). The differential viability (reversal) in experiment [6] (H69AR cells + 2 uM doxorubicin) is 0.38% (inactive). Further, the inhibition is -1.3% (inactive) in experiment [7] and -5.5% (inactive) in experiment [8].
With `COc1ccc(C(=O)N2CCN(c3nc4cc(C)ccc4cc3C#N)CC2)c(OC)c1`, the viability is 112% in experiment [1]; 112% (inactive) in experiment [3]; 88.1% (inactive) in experiment [4]; 85.4% (inactive) in experiment [5]; 94.5% in experiment [6] (setting [9]); 85.4% in experiment [6] (setting [10]). Further, in experiment [2], the Her2 level was 98% (inactive). Moreover, the differential viability (reversal) in experiment [6] (H69AR cells + 2 uM doxorubicin) was -9.04% (inactive). Also, the inhibition in experiment [7] is -2.73% (inactive); in experiment [8], -1.75% (inactive).
On to `CCOC(=O)c1nnc(-c2ccccc2)o1`, for which the viability in experiment [1] is 101%; in experiment [3] it was 101% (inactive); in experiment [4] it was 86.1% (inactive); in experiment [5], 88.1% (inactive); in experiment [6] (setting [9]), 79%; in experiment [6] (setting [10]), 88.1%. Moreover, in experiment [2], the Her2 level was 87.5% (inactive). In experiment [6] (H69AR cells + 2 uM doxorubicin), the differential viability (reversal) is 9.09% (inactive). Also, the inhibition in experiment [7] is -1.56% (inactive); in experiment [8], -1.43% (inactive).
With `Cc1c(/C(O)=C2/C(=O)C(=O)N(CCN3CCOCC3)C2c2cccnc2)cnn1-c1ccccc1` (stereo not given), the viability in experiment [1] was 85.5%; in experiment [3], 85.5% (inactive); in experiment [4], 110% (inactive); in experiment [5], 91.5% (inactive); in experiment [6] (setting [9]) it was 82.3%; in experiment [6] (setting [10]), 91.5%. Besides, the Her2 level in experiment [2] was 108% (inactive). Besides, the differential viability (reversal) in experiment [6] (H69AR cells + 2 uM doxorubicin) is 9.19% (inactive). In addition, the inhibition was 1.45% (inactive) in experiment [7] and -1.09% (inactive) in experiment [8].
As for `CCCC(=O)N(Cc1cc2ccccc2[nH]c1=O)c1ccccc1OC`, the viability in experiment [1] is 97%; in experiment [3], 97% (inactive); in experiment [4] it was 105% (inactive); in experiment [5], 105% (inactive); in experiment [6] (setting [9]) it was 99.5%; in experiment [6] (setting [10]), 105%. In addition, in experiment [2], the Her2 level was 94.5% (inactive). The differential viability (reversal) in experiment [6] (H69AR cells + 2 uM doxorubicin) is 5.2% (inactive). The inhibition was -0.26% (inactive) in experiment [7] and 12.3% (inactive) in experiment [8].
Turning to `O=S(=O)(NC1CCCC1)c1ccc(S(=O)(=O)N2CCc3ccccc32)cc1`, the viability is 99.5% in experiment [1]; 99.5% (inactive) in experiment [3]; 66.1% (inactive) in experiment [4]; 71.5% (inactive) in experiment [5]; 69.6% in experiment [6] (setting [9]); 71.5% in experiment [6] (setting [10]). Also, the Her2 level in experiment [2] is 94.5% (inactive). The differential viability (reversal) in experiment [6] (H69AR cells + 2 uM doxorubicin) was 1.97% (inactive). Further, the inhibition in experiment [7] is -4.94% (inactive); in experiment [8] it was -12.4% (inactive).
With `Cc1nc(SCCC(=O)O)c2ccccc2n1`, the viability in experiment [1] was 98%; in experiment [3], 98% (inactive); in experiment [4], 88.4% (inactive); in experiment [5], 85.9% (inactive); in experiment [6] (setting [9]), 84%; in experiment [6] (setting [10]), 85.9%. The Her2 level in experiment [2] is 108% (inactive). For the same molecule, the differential viability (reversal) in experiment [6] (H69AR cells + 2 uM doxorubicin) was 1.88% (inactive). In addition, the inhibition in experiment [7] is -0.26% (inactive); in experiment [8], -0.5% (inactive).
`CCc1cccc(NS(=O)(=O)c2c(C)n[nH]c2C)c1`: the viability in experiment [1] was 92%; in experiment [3] it was 92% (inactive); in experiment [4], 110% (inactive); in experiment [5], 107% (inactive); in experiment [6] (setting [9]), 93.5%; in experiment [6] (setting [10]) it was 107%. Also, the Her2 level in experiment [2] is 96% (inactive). Moreover, the differential viability (reversal) in experiment [6] (H69AR cells + 2 uM doxorubicin) is 13.2% (inactive). The values for the inhibition in experiment [7] and in experiment [8] were -6.05% (inactive) and -5.08% (inactive), respectively.
Regarding `CCN(CC)CCCNS(=O)(=O)c1ccc(OC)cc1`, the viability in experiment [1] is 114%; in experiment [3], 114% (inactive); in experiment [4], 103% (inactive); in experiment [5], 90.3% (inactive); in experiment [6] (setting [9]), 98.9%; in experiment [6] (setting [10]), 90.3%. Also, the Her2 level in experiment [2] was 89% (inactive). Further, the differential viability (reversal) in experiment [6] (H69AR cells + 2 uM doxorubicin) was -8.58% (inactive). For the same molecule, the inhibition was -5.32% (inactive) in experiment [7] and -2.3% (inactive) in experiment [8].
`COc1cccc(NC(=O)COC(=O)c2ccco2)c1`: the viability is 112% in experiment [1]; 112% (inactive) in experiment [3]; 97.6% (inactive) in experiment [4]; 83.8% (inactive) in experiment [5]; 81.1% in experiment [6] (setting [9]); 83.8% in experiment [6] (setting [10]). Moreover, the Her2 level in experiment [2] is 94% (inactive). Also, in experiment [6] (H69AR cells + 2 uM doxorubicin), the differential viability (reversal) was 2.71% (inactive). The values for the inhibition in experiment [7] and in experiment [8] were -6.8% (inactive) and -1.27% (inactive), respectively.
As to `CCOC(=O)C1CCCN(c2c(N3CCN(c4ccccn4)CC3)c(=O)c2=O)C1` (stereo not given), the viability is 86.5% in experiment [1]; 86.5% (inactive) in experiment [3]; 86.7% (inactive) in experiment [4]; 102% (inactive) in experiment [5]; 86.5% in experiment [6] (setting [9]); 102% in experiment [6] (setting [10]). In addition, the Her2 level in experiment [2] is 104% (inactive). The differential viability (reversal) in experiment [6] (H69AR cells + 2 uM doxorubicin) is 15% (inactive). The inhibition in experiment [7] was 0% (inactive); in experiment [8], -2.46% (inactive).
Regarding `COc1ccccc1C1CC(c2ccc(C)cc2)Nc2ncnn21` (stereo not given), the viability in experiment [1] is 107%; in experiment [3], 107% (inactive); in experiment [4], 108% (inactive); in experiment [5], 102% (inactive); in experiment [6] (setting [9]) it was 118%; in experiment [6] (setting [10]) it was 102%. Also, in experiment [2], the Her2 level was 116% (inactive). The differential viability (reversal) in experiment [6] (H69AR cells + 2 uM doxorubicin) is -16% (inactive). Moreover, the inhibition is 4.67% (inactive) in experiment [7] and -3.17% (inactive) in experiment [8].
Take `Cc1ccccc1NC(=O)N1C2CCCC1CC(NC(=O)C1CC1)C2` (stereo not given): the viability in experiment [1] was 104%; in experiment [3] it was 104% (inactive); in experiment [4], 94% (inactive); in experiment [5], 104% (inactive); in experiment [6] (setting [9]), 93.9%; in experiment [6] (setting [10]) it was 104%. Also, the Her2 level in experiment [2] was 95% (inactive). Also, in experiment [6] (H69AR cells + 2 uM doxorubicin), the differential viability (reversal) was 10.3% (inactive). The inhibition was -7.07% (inactive) in experiment [7] and 9.02% (inactive) in experiment [8].
Regarding `O=C(Cn1cnc2ccccc2c1=O)NCCC(=O)N1CCN(Cc2ccccc2)CC1`, the viability in experiment [1] is 89%; in experiment [3], 89% (inactive); in experiment [4], 98.6% (inactive); in experiment [5] it was 89.8% (inactive); in experiment [6] (setting [9]) it was 85.2%; in experiment [6] (setting [10]), 89.8%. Further, the Her2 level in experiment [2] was 90% (inactive). In addition, in experiment [6] (H69AR cells + 2 uM doxorubicin), the differential viability (reversal) is 4.66% (inactive). The inhibition is 0.52% (inactive) in experiment [7] and 0.98% (inactive) in experiment [8].
On to `CCCCc1cc(=O)oc2cc(C)cc(OC(C)C(=O)O)c12` (stereo not given), for which the viability in experiment [1] was 116%; in experiment [3], 116% (inactive); in experiment [4] it was 109% (inactive); in experiment [5], 104% (inactive); in experiment [6] (setting [9]), 95.8%; in experiment [6] (setting [10]), 104%. Also, the Her2 level in experiment [2] was 115% (inactive). In experiment [6] (H69AR cells + 2 uM doxorubicin), the differential viability (reversal) is 8.19% (inactive). For the same molecule, the inhibition was -2.3% (inactive) in experiment [7] and -7.17% (inactive) in experiment [8].
